Experimental data gathered from unrelated publications.
Protocols differ between the studies behind these lines.
Target: RAC-gamma serine/threonine-protein kinase (AKT3, Homo sapiens, UniProt Q9Y243)

read-out | action | technique | tested at | quantity | value | Compound
enzyme activity | inhibitor | – | 5 µM | remaining activity | 87.3% | O=C(Nc1cnn(-c2csc(C(=O)NC3COC3)c2)c1)Nc1ccccc1Cl
enzyme activity | inhibitor | – | 0.75 µM | remaining activity | 39% | CCCOc1ccc(OC)c(F)c1C(=O)c1ccc(C(=O)N[C@@H]2CNC[C@H]2NC(=O)c2ccc3[nH]ncc3c2)cc1
enzyme activity | inhibitor | – | 0.5 µM | remaining activity | 93.3% | Cc1ccc(Nc2nccc(N(C)c3ccc4c(C)n(C)nc4c3)n2)cc1S(N)(=O)=O
thermal stability | – | DSF | 10 µM | ΔTm | -0.1 °C | Cn1c2c(c3ccc(Cl)c(Cl)c31)C(C#N)C1(CCCC1)NC2=O (stereo not drawn)
enzyme activity | inhibitor | – | 1 µM | inhibition | 6% | COc1cc2ncnc(Nc3ccc(Oc4ccccc4)cc3C)c2cc1OC
thermal stability | – | DSF | 10 µM | ΔTm | -0.7 °C | N#CC1c2c([nH]c3c(Cl)c(Cl)ccc23)C(=O)NC12CCCCC2 (racemic)
cell-free assay | – | competition with immobilised ligand | 0.1 µM | remaining binding | 98% | Cn1cc(Cl)c2c(Oc3c(F)cc(Nc4cc(Cl)nc(N)n4)cc3F)ccnc21
enzyme activity | inhibitor | – | 0.1 µM | activity vs control | 90% | Cc1cc(NC(=O)c2cccc3cc(-c4cccc5[nH]nc(N)c45)ccc23)ccc1F
cell-free assay | – | competition with immobilised ligand | 1 µM | remaining binding | 100% | FC(F)(F)c1ccc2c(c1)nc(-c1cccnc1)n2C1CC1
enzyme activity | inhibitor | – | 1 µM | activity vs control | 79% | Cc1ccc(C(=O)NCc2ccsc2)cc1C#Cc1cn(C(C)C)c2ncnc(N)c12
cell-free assay | – | competition with immobilised ligand | 1 µM | remaining binding | 95% | O=C(Nc1ccc(Oc2ccc(F)cc2)cc1)N1CCc2ncccc2[C@H]1c1ccc(F)cc1
cell-free assay | – | – | 0.5 µM | remaining signal | 102% | Cc1ccc(NC(=O)c2ccc(CN3CCN(C)CC3)cc2)cc1Nc1nc(-c2cccnc2)cs1
enzyme activity | inhibitor | – | 1 µM | inhibition | < 10% | CCCS(=O)(=O)Nc1ccc(F)c(C(=O)c2c[nH]c3ncc(-c4ccc(Cl)cc4)cc23)c1F
thermal stability | – | DSF | 10 µM | ΔTm | -0.2 °C | Cn1c2c(c3ccc(Cl)c(Cl)c31)C(C#N)C(C)(C)NC2=O (stereo not drawn)
cell-free assay | – | competition with immobilised ligand | 1 µM | remaining binding | 100% | CC(C)(O)c1cncc(-c2nc3ccc(F)cc3n2C2CC2)c1
cell-free assay | inhibitor | – | 20 µM | remaining signal | 85% | Nc1ncnc2occ(-c3ccc(NC(=O)Nc4cc(C(F)(F)F)ccc4F)cc3)c12
cell-free assay | – | competition with immobilised ligand | 1 µM | remaining binding | 100% | Cc1cc(NC(=O)c2cccc(S(F)(F)(F)(F)F)c2)cc(-n2ccn3nc(-c4cccnc4)cc23)c1
enzyme activity | inhibitor | – | 0.1 µM | inhibition | 22.8% | CC/C(=N\NC(=O)NCc1cccc(O)c1)c1ccc(O)c(C)c1O
